Sampled rows, rich in hits. Any-hit rate of the full collection: about 6.7%.
PREPL inh: human PREPL enzyme inhibition; AID 2751; recombinant PREPL, fluorescence polarization activity-based probe; inhibition, % at 5.96 µM; hit rate 0.68% among 320,000; in the data active = inhibition above about 43%
NR3A LBD binder: NR3A (human) ligand-binding domain modulation; Tm shift relative to glycine control, % at 25 µM; hit rate 2.5% among 340,000; NR3A LBD differential scanning fluorimetry, Tm shift; 0% = protein alone, 100% = glycine-bound protein;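 active = melting temperature shift of at least 10% of the positive control shift, at one fixed dose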
CSC inhib: cancer stem cell inhibition; cancer stem cell-like cells viability, luminescence; inhibition, % at 7.5 µM; hit rate 1.1% among 300,000; in the data active = inhibition above about 75%; tested in HMLE shEcad cells
CHOP inh: CHOP inhibition in unfolded protein response; CHO-K1 CHOP-promoter luciferase, tunicamycin-induced, 15-18 h; inhibition, % at 10 µM; AID 2732; hit rate 3.8% among 220,000;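 active = compounds that reduced the stress-induced luciferase reporter signal by more than about 70% of percent inhibition, limit read from the data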
Beta cell apopt: beta cell apoptosis inhibition | INS-1E cytokine-induced death, ATP luminescence, 48 h; percent of positive-control rescue, neutral wells zero | protection from apoptosis, % (no concentration beside the values) | hit rate 0.8% among 300,000 | AID 435005;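 active = Every replicate reaches about 75%, or at least half do and their mean reaches it too, limit read from the data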;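 also: higher means more ATP so stronger rescue from cytokine killing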
T cruzi repl: blocks replication of Trypanosoma cruzi | T. cruzi beta-gal in NIH3T3, luminescence, 90 h | inhibition, % (no concentration beside the values) | hit rate 1.4% among 300,000;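 active = mean inhibition across valid replicates above about 55%, limit read from the data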;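 also: signal also drops with host cell toxicity which is not excluded here; higher percent means less beta-gal luminescence so fewer parasites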
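Read-out: Parasite load inhibition, % | Test system: Mouse NIH/3T3 fibroblasts infected with β-gal-expressing T. cruzi Tulahuen C4 | Amount: 5,000 cells/well | Medium: DMEM, 2% fetal bovine serum | Signal: GalScreen β-gal luminescence, detergent lysis, 60 min | Timing: 3 h attach, ≥90 h co-culture | Also added: Tulahuen C4 trypomastigotes, 5000/well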
Of the large screens only hits and unclear results are named; the others gave an inactive call.

N#Cc1ccccc1CSCCNC(=O)Cc1c(F)cccc1Cl	none (no result: CHOP inh)
O=C(CCN1C(=O)/C(=C/c2cccs2)SC1=S)Nc1cccc(O)c1	NR3A LBD binder 11 (no result: CHOP inh, Beta cell apopt)
Cc1ccccc1OCCSCc1nc2ccccc2[nH]1	none
COc1cc2c(cc1NC(=O)COC(=O)[C@@H](NS(=O)(=O)c1cccc(Cl)c1)C(C)C)oc1ccccc12	none
O=C(CSc1nnc(Cc2cccs2)n1Cc1ccco1)Nc1cccc(Cl)c1	none
NC(=O)C1CCN(C(=O)c2ccc3c(=O)n(Cc4ccco4)c(SCc4ccc([N+](=O)[O-])cc4)nc3c2)CC1	none (no result: CHOP inh)
NC(=S)N/N=C/c1ccc(C(F)(F)F)cc1	NR3A LBD binder 19.1 (no result: Beta cell apopt)
O=[N+]([O-])c1ccc(N/N=C/c2sc(N3CCOCC3)nc2-c2ccccc2)c(S(=O)(=O)Nc2ccc(Cl)cc2)c1	NR3A LBD binder 21.2, CHOP inh 86.1, T cruzi repl 83.8 (no result: PREPL inh, CSC inhib, Beta cell apopt)
Cc1ccc(S(=O)(=O)N(C)/N=C2/C(=O)N(CC(=O)O)c3ccccc32)cc1	none (no result: CHOP inh)
Cc1ccc(CSCC(=O)N(C)CC(=O)Nc2c(Cl)cccc2Cl)cc1	none (no result: CHOP inh)
CC1C(=O)N2CCCc3cc(S(=O)(=O)NCc4ccccc4Cl)cc1c32 (centres undefined)	none (no result: CHOP inh)
CC(C)CCN(C(=S)NC(=O)C1CCCCC1)c1c(N)n(Cc2ccccc2)c(=O)[nH]c1=O	none
CCN1C(=O)/C(=C2\SC(=S)N(NC(=O)c3ccccc3O)C2=O)c2ccccc21	NR3A LBD binder 13.7
CC(C)C(=O)Nc1ccc(NC(=O)c2ccc(COc3ccccc3)cc2)cc1	NR3A LBD binder 16.3 (no result: CHOP inh)
O=C(Nc1ccc2nc(-c3ccco3)[nH]c2c1)c1ccco1	none
C/C(=N\NC(=S)Nc1ccc(F)cc1)c1ccc2c(c1)OCCO2	CSC inhib 75.7
COc1cccc(NC(=O)Nc2ccccc2Br)c1	none
c1ccc(C(c2ccccc2)c2noc(CN3CCN(C4CCCC4)CC3)n2)cc1	none
Cc1ccc(NC(NC(=O)Cc2ccccc2)C(Cl)(Cl)Cl)cc1 (centres undefined)	none (no result: PREPL inh, CSC inhib, Beta cell apopt, T cruzi repl)
CCCCC(CC)Cn1c(O)c(/C=C2\C=NN=C2c2ccccc2)sc1=S (centres undefined)	NR3A LBD binder 21.3
O=C(/C=C/c1ccco1)NC(=S)Nc1cc(-c2nc3ccccc3s2)ccc1Cl	NR3A LBD binder 18 (no result: T cruzi repl)
O=C(c1cccc([N+](=O)[O-])c1)N1CCc2ccccc21	none (no result: CHOP inh)
SC(COCc1ccccc1)CN1CCN(Cc2ccc3c(c2)OCO3)CC1 (centres undefined)	T cruzi repl 55
O=C(CN1CCN(Cc2ccccc2)CC1)c1ccc(Br)cc1	NR3A LBD binder 11.2 (no result: PREPL inh, CSC inhib, Beta cell apopt, T cruzi repl)
CC(=O)Nc1ccc(-c2csc(-c3cccnc3)n2)cc1	none (no result: CHOP inh)
Oc1ccc(Nc2nc(-c3ccccc3F)nc3ccccc23)cc1	NR3A LBD binder 25 (no result: CHOP inh)
Clc1cccc(-c2ccc(-c3nc4ccccn4c3NCc3ccccc3)cc2)c1	NR3A LBD binder 20 (no result: CSC inhib, CHOP inh, Beta cell apopt, T cruzi repl)
Cc1cccc(C)c1NC(=O)CSc1nc(-c2ccco2)cc(C(F)(F)F)n1	CHOP inh 85
O=C(Nc1ccn(CCCN2CCN(c3ccccn3)CC2)c(=O)n1)OCc1ccccc1	none (no result: PREPL inh, CSC inhib, CHOP inh, Beta cell apopt, T cruzi repl)
COc1cccc(OC)c1C(=O)Nc1sc2c(c1C(N)=O)CCN(Cc1ccccc1)C2	none (no result: CHOP inh)
O=C(N/N=C/c1ccccc1)C(=O)N/N=C/c1ccccc1	none (no result: CHOP inh)
Cc1ccc(S(=O)(=O)Cn2nnnc2C(C(C)C)N2CCN(c3nc4ccccc4s3)CC2)cc1 (centres undefined)	T cruzi repl 56
c1ccc(CN2CCCC3(CCCN(Cc4nc(CC5CC5)no4)C3)C2)cc1 (centres undefined)	none
COc1cccc(NC(=O)CN(C)C(=O)CSc2nc(C)cc(C)n2)c1	none (no result: CSC inhib, CHOP inh, T cruzi repl)
C=CC[C@H](CC(=O)N(CCO)Cc1ccccc1)C(=O)NC[C@@H](OC(=O)[C@@H](CC=C)Cc1ccc(F)cc1)c1ccccc1	none (no result: CSC inhib, CHOP inh, T cruzi repl)
CCOc1cccc(-c2c(C(=O)N/N=C(\C)c3ccncc3)nnn2-c2nonc2N)c1	none (no result: CHOP inh, Beta cell apopt)
Cc1ccc(/C=C2\Sc3ccccc3C2=O)s1	CHOP inh 70.4
Cc1cccc(-n2nc3c([n+]2[O-])CCc2nonc2-3)c1C	none
COc1cc(NC(=O)c2ccc(NS(=O)(=O)c3c(C)noc3C)cc2)cc(OC)c1	NR3A LBD binder 19
CCOC(=O)CNC(=S)N(CCCN1CCN(C)CC1)Cc1cccs1	none (no result: CHOP inh)
O=C(c1ccc2c(=O)n(Cc3ccc4c(c3)OCO4)c(=S)[nH]c2c1)N1CCCCC1	CHOP inh 91.9 (no result: CSC inhib)
COC(=O)c1ccc(OCC(O)CNCC(c2ccc(OC)cc2)N(C)C)c(OC)c1 (centres undefined)	none (no result: CHOP inh)
Cc1csc(NC(=O)Nc2cccc(Cl)c2)n1	NR3A LBD binder 27.9
O=C(Nc1ccncc1)Nc1ccc(Cl)cc1Cl	T cruzi repl 55.4 (no result: PREPL inh, CHOP inh)
O=C(N/N=C/c1cccc(O)c1)c1ccc(NC(=O)c2cccc([N+](=O)[O-])c2)cc1	NR3A LBD binder 27

Bioassay records from PubChem BioAssay.
